OX1R antag-1 = antagonists of human orexin 1 receptor (OX1R); OX1R-expressing cells, FRET antagonist read-out; actives 1.8% (n = 330,000); inhibition, % at 6.6 µM; in the data active = inhibition mostly above about 38%, no sharp cut-off; inactive = mostly below about 40%;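 also: 0% = agonist challenge alone and 100% = reference antagonist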
Target sequence (O43613 whole entry, looked up): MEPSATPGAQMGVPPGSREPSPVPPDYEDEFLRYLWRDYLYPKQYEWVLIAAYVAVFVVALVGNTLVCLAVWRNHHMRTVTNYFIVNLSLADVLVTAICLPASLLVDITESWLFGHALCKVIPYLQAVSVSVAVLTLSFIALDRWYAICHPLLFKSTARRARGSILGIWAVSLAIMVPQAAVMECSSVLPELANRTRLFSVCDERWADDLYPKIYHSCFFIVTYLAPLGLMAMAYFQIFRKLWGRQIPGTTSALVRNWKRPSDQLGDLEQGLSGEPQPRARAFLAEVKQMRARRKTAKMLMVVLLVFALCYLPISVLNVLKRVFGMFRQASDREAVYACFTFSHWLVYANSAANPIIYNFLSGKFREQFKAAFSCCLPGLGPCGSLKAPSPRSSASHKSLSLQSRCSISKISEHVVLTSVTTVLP
TAAR1 antag = antagonists of human TAAR1; Q96RJ0; CHO RD-HGA16 TAAR1, Fluo-8 calcium fluorescence, antagonist; inhibition, % at 3 µM; actives 1.5% (n = 360,000);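 active = inhibition above a per-plate cutoff, the mean inhibition of test compounds on that plate plus 3 SD, cut at about 49% in these data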;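 also: 0% = DMSO plus EC80 beta-PEA response and 100% = DMSO alone without agonist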
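Material: CHO RD-HGA16 cells bearing hTAAR1; compound dosing: one-point dosing, 3 µM nominal final; schedule: dye loading 75 min at 37 °C, then 30 min room temperature; measured by: calcium fluorescence with Fluo-8; control set: vehicle and agonist controls; replication: n of 1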
TAAR1 agonist = agonists of human TAAR1. activation, % at 3 µM. Q96RJ0. CHO RD-HGA16 TAAR1, Fluo-8 calcium fluorescence; vehicle wells 0%, saturating PEA agonist 100%. actives 0.99% (n = 360,000);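 active = activation above the mean activation of all test compounds in the run plus 3 SD, cut at about 38% in these data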
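System: CHO-derived RD-HGA16 cells with stable Gα16 and human TAAR1. Times: 17-24 h plating, Fluo-8 75 min 37 °C, 30 min RT. Measured by: calcium-sensitive Fluo-8 signal, excitation 470-495, emission 515-575 nm. Read-out basis: % activation relative to PEA EC100 response. Control set: DMSO and PEA EC100. Repeats: no replicates (n 1).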
CHO parental Ca = counter-screen: ATP calcium response change in parental CHO cells | parental CHO-K1, ATP-induced calcium, Fluo-8 fluorescence | inhibition, % at 5.6 µM | actives 0.63% (n = 330,000);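 active = inhibition above that plate's mean sample inhibition plus 3 SD, cut at about 26% in these data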;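 also: 0% = ATP-challenged DMSO wells and 100% = DMSO wells without ATP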
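Assay system: untransfected parental CHO cell line. Also added: ATP agonist challenge. Dosing: one dose, 5.6 µM nominal. Measured by: Fluo-8 fluorescence. Read-out: % inhibition. Benchmarks: ATP wells versus no-ATP DMSO wells. Repeats: no replicates.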
OX1R antag-2 = blocks the human orexin 1 receptor; O43613; CHO/OX1R cells, Fluo-8 calcium fluorescence, orexin A; inhibition, % at 5 µM; actives 0.43% (n = 330,000);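 active = inhibition above its plate's threshold, mean inhibition of all tested compounds on the plate plus 3 SD, cut at about 37% in these data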;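 also: 0% = orexin A challenge wells and 100% = SB-334867-A antagonist wells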
OX1R HTRF confirm = confirmation of human orexin 1 receptor antagonists, HTRF format | OX1R-expressing cells, HTRF antagonist assay | actives 49% (n = 1,800) | inhibition, % at 6.6 µM | shares compounds with OX1R antag-1; in the data active = inhibition above about 55%;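 also: CHO cells expressing OX1R stimulated with orexin A at about EC80; 0% = agonist challenge alone and 100% = reference antagonist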
CHO-K1 HTRF cnt = counter-screen: parental CHO-K1 HTRF response | shares compounds with OX1R antag-1 | parental CHO-K1 cells, HTRF counterscreen | inhibition, % at 6.6 µM | actives 48% (n = 1,800) | AID 493232; in the data active = inhibition above about 17%;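 also: 0% = agonist challenge with vehicle and 100% = vehicle alone without agonist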
* hit, by the source's call; x = no result given; + = active, no number. Compounds with a hit are over-represented: about 4% of the library has one in this group of screens.

SMILES	OX1R antag-1	TAAR1 antag	TAAR1 agonist	CHO parental Ca	OX1R antag-2	OX1R HTRF confirm	CHO-K1 HTRF cnt
Cn1c(N)c(N2CCN(c3ccccc3)CC2)c(=O)[nH]c1=O	4.8	9.4	3.3	-4.7	-26.9	x	x
CCOC(=O)c1cc2c(=O)n3ccccc3nc2n(CC2CCCO2)c1=NC(C)=O (stereo not drawn)	108.2*	-17.6	6.3	-17.0	-27.4	38.9	56.0*
O=C(Nc1cccc(/C=C/c2ccccn2)c1)c1cc(Cl)ccn1	80.1*	9.0	0.3	-8.8	-12.7	84.9*	12.0
Cc1cc(C)nc(/N=C(\N)Nc2ccc(S(N)(=O)=O)cc2)n1	2.4	5.1	3.0	-8.6	4.5	x	x
CC(=O)Nc1ccc(Nc2ccc3nonc3c2[N+](=O)[O-])cc1	+	-2.3	-0.4	-0.7	-4.2	54.7*	93.1*
COc1c(C)cc(C(=O)C2CCCN(C(=O)c3cccc(F)c3)C2)cc1C (stereo not drawn)	105.7*	-21.9	5.9	-3.1	8.7	87.7*	-0.4
Cc1ccccc1-n1ncc2c1CC(C)(C)CC2NC(=O)CN1CCCC1=O (stereo not drawn)	12.3	-15.8	1.4	-2.3	-8.4	x	x
c1ccc(NCCc2ccccn2)cc1	x	21.7	-0.3	x	x	x	x
COC(=O)c1cc(S(=O)(=O)N2CCOCC2)c(Cl)cc1N1CCOCC1	4.7	2.6	2.4	-0.5	-8.1	x	x
C[C@@H](C(=O)Nc1ccc2ccccc2c1)[C@H]1C[C@]1(C)[C@H](NC(=O)c1cccnc1)c1ccccc1	79.5*	45.5	23.1	-31.5	25.9	72.4*	-3.8
O=C(N[C@H](c1cccc(Br)c1)[C@@H]1CCCC=C1c1ccccc1)C(F)(F)F	x	12.4	0.1	x	x	x	x
COc1ccc(CN(C)C(=O)c2ccc(COc3ccccc3)cc2)c(OC)c1	9.7	22.6	-1.0	-12.6	-22.5	x	x
CCOc1ccc(N(CC(=O)NCCSc2ccccn2)S(=O)(=O)c2ccc(Cl)cc2)cc1	15.2	3.1	6.0	-36.2	-36.7	x	x
N#Cc1[nH]nc2nc[nH]c(=O)c12	x	1.3	0.8	x	x	x	x
CSCCC(NC(=O)c1cccc([N+](=O)[O-])c1)C(=O)O (stereo not drawn)	43.3	-16.2	2.0	-9.4	-9.1	x	x
Cc1ccc(NC(=O)CN(C)S(=O)(=O)c2cccc3cccnc23)cc1F	21.5	0.1	2.2	-27.2	3.9	x	x
CC(=O)Nc1ccc(NC(=O)C(C)OC(=O)C(C)SCC(=O)Nc2ccc(C)cc2)cc1 (stereo not drawn)	82.5*	22.9	0.9	11.4	-0.8	75.1*	3.5
COc1ccc(C2C(C(=O)c3cccs3)=C(O)C(=O)N2c2nnc(C)s2)cc1OC (stereo not drawn)	21.3	x	x	-3.5	-1.7	x	x
O=c1sc(Nc2ccccc2)nc2ccsc12	84.7*	5.7	2.8	-14.9	14.8	92.0*	8.9
O=C1NC(=O)C2(CCC(C3CCCCC3)CC2)N1 (stereo not drawn)	x	-6.1	0.6	x	x	x	x
CC1CCC/C(=N/Nc2ccc([N+](=O)[O-])cc2[N+](=O)[O-])C1 (stereo not drawn)	107.5*	11.6	0.1	-15.4	-17.6	34.9	27.1*
S=C1NCN(CC2CC2)CN1	x	-9.6	2.1	x	x	x	x
CCSc1c(C(=O)NC)ccc2c1C(=O)c1ccccc1C2=O	91.3*	-2.4	8.0	-4.3	-14.2	57.9*	92.2*
CC(NS(=O)(=O)c1ccc([N+](=O)[O-])cc1)C(=O)NN (stereo not drawn)	84.8*	12.6	2.4	-6.5	-14.4	28.3	48.2*
O=c1[nH]c(=O)c2nc(-c3ccc(Cl)cc3)cnc2[nH]1	77.5*	-2.6	0.3	-6.4	-5.0	51.5	68.4*
SMILES	OX1R antag-1	TAAR1 antag	TAAR1 agonist	CHO parental Ca	OX1R antag-2	OX1R HTRF confirm	CHO-K1 HTRF cnt
COc1c(C)cc(C(=O)C2CCCN(C(=O)c3ccc4cc[nH]c4c3)C2)cc1C (stereo not drawn)	82.4*	-16.2	3.3	-22.2	-5.5	71.9*	-4.4
CC1CCCN(S(=O)(=O)c2ccc3c(c2)c(=O)nc2ccccn23)C1 (stereo not drawn)	17.8	-4.9	2.8	-16.3	-19.5	x	x
CCOc1ccc2c(c1)S/C(=C\c1cccs1)C(=O)N2	80.7*	-33.6	8.5	-12.7	8.0	71.8*	4.6
O=S1(=O)N=C(N(CCO)/N=C/c2ccc(Cl)cc2)c2ccccc21	9.8	17.4	8.2	-8.7	4.7	x	x
CCNC(=O)c1cc2c(c(-c3cccc(-c4cncnc4)c3)n1)[C@@H](CCO)N(C(C)=O)C2	x	-23.2	2.5	x	x	x	x
N=c1c(C(=O)NCc2ccco2)cc2c(=O)n3ccccc3nc2n1Cc1ccccc1	63.3	-10.1	12.6	-17.9	-6.1	x	x
COc1cccc(NC(=O)CCc2nc(-c3ccccc3F)no2)c1	2.7	5.1	7.4	-13.7	0.0	x	x
COc1ccc(C(=O)Nc2cc(OC)cc3cccnc23)cc1	98.5*	-0.6	1.0	-18.5	26.1	86.0*	21.6*
CCc1cc(=O)oc2cc(C)cc(OCC(=O)N[C@@H](CSCc3ccccc3)C(=O)O)c12	24.8	-0.6	-0.5	-12.5	9.2	x	x
N#Cc1cc(NCC2CCCO2)c([N+](=O)[O-])cc1C#N (stereo not drawn)	126.1*	-2.2	0.0	-1.5	-15.6	51.0	71.1*
N#Cc1cc2c(=O)n3ccccc3nc2n(Cc2ccco2)c1=NC(=O)c1ccco1	77.1*	-11.2	0.0	-10.6	-15.7	47.1	42.5*
COC(=O)C1=C(C)NC(=S)NC1c1cccc(OC)c1 (stereo not drawn)	x	-13.1	0.1	x	x	x	x
COc1ccc(-n2ccnc(SCC(=O)NC3CCCCC3)c2=O)cc1	20.9	x	x	-4.2	-10.1	x	x
COc1ccc(N2C(=O)c3n[nH]c(C)c3C2c2cccc(C(F)(F)F)c2)cc1 (stereo not drawn)	x	-18.5	2.7	x	x	x	x
CC(=O)Nc1ccc(NC(=O)C(C)OC(=O)CCCOc2ccc(Cl)c(C)c2)cc1 (stereo not drawn)	85.4*	21.0	7.6	-6.2	20.3	77.6*	5.8
COCCN1Cc2cccc(C(=O)Nc3cccc(-c4nc5ccccc5[nH]4)c3)c2C1=O	86.1*	61.2*	6.4	-14.0	-3.4	59.6*	3.2
CC(=O)c1cccc(NC(=O)CCS(=O)(=O)c2cccc3nsnc23)c1	88.9*	-10.6	12.4	-25.1	-30.0	32.7	24.9*
COC(=O)[C@]12CCCCC=C1N(CCc1ccc(OC)c(OC)c1)C(=O)[C@H](CC(=O)N1CCCC1)C2	x	34.5	8.5	x	x	x	x
COc1cc(-c2noc(C3CCCN(C(=O)c4c(F)cccc4F)C3)n2)cc(OC)c1OC (stereo not drawn)	23.2	10.6	2.0	-9.3	-33.2	x	x
COC(=O)Cn1c(=N)n(CCN2CCCCC2)c2ccccc21	96.0*	-1.6	14.1	-4.0	-7.4	13.6	-11.7
CCOC(=O)C1(CC)NC(c2cccc(F)c2)C2C(=O)N(CC)C(=O)C21 (stereo not drawn)	89.3*	-1.3	10.7	-3.1	-6.4	10.6	-1.9
CCCCN(C)C(=O)c1nc2ccccn2c1CN1CCN(C(=O)c2cccs2)CC1	9.1	4.7	0.3	-24.4	-15.9	x	x

High-throughput results (PubChem BioAssay)
